IMP-1 inhibitor – inhibitors of Pseudomonas aeruginosa IMP-1 metallo-beta-lactamase; purified IMP-1, nitrocefin hydrolysis, epi-absorbance fluorescence; inhibition, % at 5.6 µM; actives 0.45% (n = 290,000); AID 1556;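 active means inhibition above the mean plus 3 SD of all compounds in the same screening run, cut at about 4.5% in these data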;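 further: 0% = IMP-1 with DMSO and 100% = DMSO wells lacking enzyme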
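Material – recombinant IMP-1 enzyme, purified · Amount – IMP-1 0.2 nM before substrate addition · Medium – HEPES buffer pH 7.1 with ZnSO4 and Brij 35 · Timing – 25 °C, 15 min preincubation, 25 min reaction · Measured by – plate fluorescence quenching by hydrolysis product, ex 480/em 530 nm · Read-out – percent enzyme inhibition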
MsrA act – activates bovine MsrA enzyme. AID 602163. purified bovine MsrA, absorbance read-out. actives 0.3% (n = 360,000). activation, % at 10.6 µM; in the data active means activation above about 7.5%;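 further: 0% = vehicle and 100% = reference activator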
VIM-2 inhibitor – inhibitors of Pseudomonas aeruginosa VIM-2 metallo-beta-lactamase. purified VIM-2, nitrocefin hydrolysis, epi-absorbance fluorescence. inhibition, % at 5.6 µM. actives 0.89% (n = 290,000). AID 1527;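 active means inhibition above the mean of all tested compounds plus 3 SD, cutoff set per screening run, cut at about 7.5% in these data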;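 further: red hydrolysis product quenches plate fluorescence so inhibitors raise well fluorescence; 0% = enzyme with DMSO and 100% = DMSO without enzyme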
PKA-R1A activ – activates the PKA-R1A holoenzyme complex | PKA-R1A dissociation, Cy5-IP20 fluorescence polarization; scaled: DMSO 0%, 113 µM cGMP 100% | activation, % at 11.4 µM | P00514+P68181 | actives 0.083% (n = 340,000);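 active means percent activation above the mean of all tested compounds plus 3 SD, cut at about 19% in these data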;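 further: higher means more PKAc released from R1A so a rise in polarization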
PKA-R2B activ – activators of human PKA-R2B complex. actives 0.079% (n = 340,000). activation, % at 11.4 µM. P22694+P31323. AID 504700. PKA-R2B holoenzyme dissociation, Cy5-IP20 fluorescence polarization; R2B truncated from residue 108, S112A mutant; 0% DMSO only, 100% 113 µM cGMP;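 active means activation above a cutoff set at the mean over all compounds plus 3 SD, cut at about 18% in these data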;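 further: higher means more holoenzyme dissociation and a rise in polarization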
Target sequence (P31323 whole entry, looked up, other chains not shown, the tested form may be a part): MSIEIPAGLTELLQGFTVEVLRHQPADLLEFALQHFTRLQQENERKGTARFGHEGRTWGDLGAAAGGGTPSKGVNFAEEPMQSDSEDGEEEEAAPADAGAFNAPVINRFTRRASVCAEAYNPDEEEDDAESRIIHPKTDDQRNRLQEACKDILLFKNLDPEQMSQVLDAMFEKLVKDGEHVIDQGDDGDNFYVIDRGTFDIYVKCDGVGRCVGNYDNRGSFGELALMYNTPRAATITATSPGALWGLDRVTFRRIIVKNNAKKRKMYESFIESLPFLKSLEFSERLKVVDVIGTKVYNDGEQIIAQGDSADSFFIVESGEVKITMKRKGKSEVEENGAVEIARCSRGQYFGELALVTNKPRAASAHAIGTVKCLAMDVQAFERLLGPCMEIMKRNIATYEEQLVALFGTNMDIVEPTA
MsrA inhibitor – bovine MsrA inhibition; inhibition, % at 15.5 µM; actives 0.75% (n = 360,000); AID 651718; purified bovine MsrA, absorbance read-out; in the data active means inhibition above about 4.5%;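 further: 0% = vehicle wells with enzyme and 100% = reference inhibitor wells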
An asterisk follows results filed as active; x = no result given. Sampled rows, rich in hits. Any-hit rate of the full collection: about 2.1%.

SMILES	IMP-1 inhibitor	MsrA act	VIM-2 inhibitor	PKA-R1A activ	PKA-R2B activ	MsrA inhibitor
O=C(O)c1cc([N+](=O)[O-])c(Sc2nc3ccccc3[nH]2)c([N+](=O)[O-])c1	-4	-3	-2	-14	-6	0
O=C(O)c1cccc(Nc2nc(-c3cc4ccccc4oc3=O)cs2)c1	6.2*	-6	1	7	-1	2
CCOC(=O)c1c(NC(=O)CSc2ncn[nH]2)sc(C(=O)NC)c1C	-1	-3	10.0*	-12	-11	0
Cc1cc(NC(=O)COC(=O)CCn2c(C)csc2=O)c([N+](=O)[O-])cc1C	x	-4	x	4	3	0
CCOC(=O)C1CCN(C2=NC(=O)/C(=C/c3ccc(Cl)cc3)S2)CC1	4.9*	-3	1	-1	-5	4.7*
COC(=O)c1cccc(-n2c(C)cc(O)cc2=O)c1	x	x	x	x	x	0
CCc1noc(C)c1C(=O)N1CCN(S(=O)(=O)c2ccc(Cl)cc2)CC1	x	0	x	-2	0	0
CCc1cc(C(=O)OC)c(NC(=O)CCC(=O)O)s1	15*	-2	1	1	7	0
O=C(O)c1cccc2c1C(=O)c1cccc3snc-2c13	-2	-3	8.3*	-10	1	1
O=C1c2cccc3c([N+](=O)[O-])ccc(c23)C(=O)N1Cc1cccnc1	2	-6	7	-5	-6	7.9*
Cc1c(NC(=S)N/N=C/c2ccc(O)cc2)c(=O)n(-c2ccccc2)n1C	-3	-3	0	9	-6	4.8*
Cc1ccccc1CC1S/C(=N/N=C/c2ccco2)NC1=O (stereo unspecified)	0	x	-1	x	x	3
Cc1ccc(/C=C2\SC(N3CCCC3)=NC2=O)cc1	-2	x	1	x	x	4.6*
O=Cc1cccn1-c1sc2c(c1C(=O)O)CCCC2	-1	-2	-3	-10	1	0
Oc1ccc(Cl)cc1CNc1nccs1	8.4*	0	2	9	-9	-1
CCCc1cc(=O)[nH]c2nnc(SCC(=O)Nc3cccc(NC(C)=O)c3)n12	x	-11	x	10	-8	2
Nn1c(CSc2nc3ccccc3o2)nnc1CSc1nc2ccccc2o1	-7	0	-2	0	-10	0
C[C@@H]1CCCCO[C@H](CN(C)C(=O)Nc2ccc3c(c2)OCO3)[C@H](C)CN([C@@H](C)CO)C(=O)c2cc(NS(=O)(=O)c3ccc(Cl)cc3)ccc2O1	x	-1	x	-9	-6	0
COc1ccccc1C=C1SC(=S)NC1=O	x	-9	x	4	3	1
COc1cc(N)ccc1NC(=O)c1cc2ccccc2o1	7.5*	-5	2	0	0	3
COc1ccc(-c2csc3nc(-c4cccnc4)nc(Cl)c23)cc1OC	-3	-12	12*	-6	-13	1
CN(C)c1ccc(/C=C/C(=O)c2cccc(Br)c2)cc1	8.3*	-1	6	-2	3	0
O=C(O)C1C2C=CC(CC2)C1C(=O)O (stereo unspecified)	-4	-10	0	-9	-5	0
CCCOc1ccc(/C=C2\SC(=S)N(CC3CCCO3)C2=O)cc1 (stereo unspecified)	-5	-1	-4	-8	7	0
COc1ccc(N(CC(=O)N/N=C/c2ccc(N(C)C)cc2)S(=O)(=O)c2ccccc2)cc1	-1	-3	1	-6	-3	4.6*
SMILES	IMP-1 inhibitor	MsrA act	VIM-2 inhibitor	PKA-R1A activ	PKA-R2B activ	MsrA inhibitor
COc1ccc(-c2nnc(-c3ccc(N(C)C)cc3)o2)cc1	-4	-8	-3	-9	-4	1
O=C(O)c1cc(-n2nnnc2SCc2ccccc2F)ccc1Cl	-2	-8	10*	-10	0	1
CN(C)c1ccc(-c2nnc(-c3ccccc3F)o2)cc1	-2	4	2	7	-11	4.6*
O=C(NNC(=O)c1cc2cc3ccccc3nc2s1)c1ccc(F)cc1	2	-11	0	-5	-3	1
O=C(Nc1ccc([N+](=O)[O-])cc1)OC1CCS(=O)(=O)C1 (stereo unspecified)	x	-3	x	x	x	3
OCCNCCCCSc1ccc(Cl)cc1	-4	-3	0	3	0	-1
CN(C)C(=O)c1c(NC(=O)c2ccco2)sc2c1CCCCC2	-4	2	-1	-7	2	1
Cn1nnnc1SCC(=O)N1CCCc2ccccc21	-1	0	-2	-4	-13	1
COc1ccc(/C=N/N=C2/NC(=O)C(CC(=O)NC(N)=O)S2)cc1 (stereo unspecified)	-3	-2	-1	-4	11	3
O=C(CCN1C(=O)/C(=C\c2ccccc2)SC1=S)N1CCOCC1	-1	0	1	3	12	0
CC(C)C1S/C(=N/N=C/c2ccco2)NC1=O (stereo unspecified)	-3	0	-11	1	-9	4.7*
Cc1c(/C(O)=C2/C(=O)C(=O)N(CCN3CCOCC3)C2c2cccs2)cnn1-c1ccccc1 (stereo unspecified)	6.1*	-4	0	13	1	3
COc1ccccc1-c1sc2cc3c(cc2c1C#Cc1cncn1C)OCO3	x	-7	x	-9	-10	0
Cc1ccc2c(c1)C(=O)c1c(C(=O)O)cccc1-2	2	-4	6	-5	-4	0
COc1ccc(/C=N/NC(=O)c2nn(C)cc2Br)cc1CSCc1ccco1	18*	-8	2	-6	7	2
CC(C)=C1C2CCC1C(C(=O)Nc1cc(C)cc(C)c1)C2C(=O)O (stereo unspecified)	-2	-8	9.4*	-9	-7	1
COc1c(O)cc(O)c2c(=O)cc(-c3ccccc3)oc12	x	-4	x	-1	-6	1
O=C(CN1C(=O)S/C(=C\C=C\c2ccccc2)C1=O)NC1CCS(=O)(=O)C1 (stereo unspecified)	-1	-7	1	8	7	3
Cc1cc(C)n2c(Br)c(CSc3nc4ccccc4o3)nc2n1	2	-1	9.9*	-6	6	-1
COc1cccc(C(C[N+](=O)[O-])c2c(C)[nH]n(-c3ccccc3)c2=O)c1 (stereo unspecified)	2	-3	12*	-1	-4	0
CC1C=CC(C)C(C(=O)O)C1C(=O)O (stereo unspecified)	23*	-11	-2	0	7	1
COc1ccc(/C=N/NC(=O)CN(C)S(=O)(=O)c2ccc(NC(C)=O)cc2)cc1	31*	-1	-2	2	-5	0
O=C1N=C(N2CCCCC2)S/C1=C\c1ccc(Br)cc1	4.7*	-2	3	-12	6	0

Compound activity as filed in PubChem.
